Each block holds one compound with its values, some of them ahead of it.
How the values were obtained:
in vitro [1] = conditions: human, Caco-2
in vitro [2] = conditions: human, Caco-2; remark: listed apart in the source
[3] = Oral bioavailability in rat at 10 mg/kg; format: ADME, organism-based; conditions: in vivo
In short: (§1)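 Fasted animals received a single oral dose of 10 mg/kg unless another dose was specified. Half-life was taken from the po profile.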

[4] = Oral bioavailability in dog at 10 mg/kg, po; format: ADME, organism-based, Canis lupus familiaris; conditions: in vivo
In short: as §1

[5] = Cmax in dog at 10 mg/kg, po; format: ADME, organism-based, Canis lupus familiaris; design: dose 10 mg/kg, route oral; conditions: in vivo
In short: (§2)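 Fasted rats or dogs received a single oral dose of 10 mg/kg. Plasma drug levels gave Cmax and oral half-life.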

[6] = Plasma concentration in mongrel dog arterio-venous shunt model of thrombosis at 3 mg/kg, po after 1 hr; format: ADME, organism-based, Canis lupus familiaris; design: dose 3 mg/kg, route oral
In short: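 Adult mongrel dogs of either sex (13.2–14.5 kg) were dosed orally at 3 mg/kg. After a 1 h observation period they were anesthetized with pentobarbital (35 mg/kg iv). Plasma taken at the 1 h time point was assayed for drug concentration and aPTT.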

Rattus norvegicus [7] = experiment: Plasma concentration in Sprague-Dawley rat electrical current-induced arterial thrombosis model at 0.3 mg/kg, iv administered 5 mins before electrical stimulation for 20 mins; format: ADME, organism-based; design: dose 0.3 mg/kg, route intravenous; conditions: in vivo
In short: (§3)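 Anesthetized rats with a carotid Doppler flow probe received 10% solutol vehicle or compound (0.03–1.0 mg/kg) by slow left jugular infusion over 20 min at 0.05 mL/min. Electrical stimulation of the carotid began 5 min into the infusion and lasted 5 min. Occlusion was followed for 30 min; plasma drug levels were related to aPTT.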

[8] = Cmax in rat at 10 mg/kg, po; format: ADME, organism-based; design: dose 10 mg/kg, route oral; conditions: in vivo
In short: as §2

Rattus norvegicus [9] = experiment: Plasma concentration in Sprague-Dawley rat electrical current-induced arterial thrombosis model at 1 mg/kg, iv administered 5 mins before electrical stimulation for 20 mins; format: ADME, organism-based; design: dose 1 mg/kg, route intravenous; conditions: in vivo
In short: as §3

[10] = Tmax in healthy human at 4 to 500 mg po; conditions: in vivo
[11] = Plasma concentration in Sprague-Dawley rat deep vein thrombosis model at 0.3 mg/kg, iv administered for 45 mins measured after 30 mins post dose; format: ADME, organism-based; design: dose 0.3 mg/kg, route intravenous
In short: (§4)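 Rats received vehicle (solutol 10% and D5W) or compound by jugular vein infusion over 45 min at 0.04 mL/min, to total cumulative doses of 0.1, 0.3 or 1.0 mg/kg. Thrombus formation in the vena cava began at 30 min of infusion. Blood was drawn from a carotid catheter at the end of the experiment for coagulation times and plasma drug concentration.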

[12] = Plasma concentration in Sprague-Dawley rat deep vein thrombosis model at 10 mg/kg, po measured after 70 mins post; format: ADME, organism-based; design: dose 10 mg/kg, route oral
In short: (§5)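 For oral dosing, compound at 10, 30 or 50 mg/kg was solubilized in 0.5% methocel (5 mL/kg) and given by oral dosing tube. Rats were anesthetized 45 min after dosing, followed by the venous thrombus procedure. Blood was sampled at study termination for plasma drug concentration and coagulation times.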

[13] = Plasma concentration in Sprague-Dawley rat deep vein thrombosis model at 50 mg/kg, po measured after 70 mins post; format: ADME, organism-based; design: dose 50 mg/kg, route oral
In short: as §5

[14] = Plasma concentration in Sprague-Dawley rat deep vein thrombosis model at 30 mg/kg, po measured after 70 mins post; format: ADME, organism-based; design: dose 30 mg/kg, route oral
In short: as §5

[15] = Cmax in rat at 30 mg/kg, po; format: ADME, organism-based; design: dose 30 mg/kg, route oral; conditions: in vivo
In short: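 Rats were fasted and given a single oral dose of 30 mg/kg. Cmax was taken from plasma drug concentrations.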

[16] = Plasma concentration in Sprague-Dawley rat deep vein thrombosis model at 0.1 mg/kg, iv administered for 45 mins measured after 30 mins post dose; format: ADME, organism-based; design: dose 0.1 mg/kg, route intravenous
In short: as §4

[17] = Plasma concentration in Sprague-Dawley rat deep vein thrombosis model at 1 mg/kg, iv administered for 45 mins measured after 30 mins post dose; format: ADME, organism-based; design: dose 1 mg/kg, route intravenous
In short: as §4

[18] = Apparent volume of distribution with respect to bioavailability in healthy human at 100 to 500 […]; format: ADME, organism-based; conditions: in vivo, in the assay text read “100 to 500 mg” for “100 to 500 mg/kg”, read-out: Vc/F
In short: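 Double-blind, placebo-controlled single oral solution doses (4–500 mg) in healthy fasted (≥10 h) males: six drug and two placebo subjects per cohort, given with 200 mL water. Venous blood was taken predose and at 0.5–48 h for plasma levels. aPTT was recorded in seconds and as a ratio to individual −1 h baseline.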

SMILES: Cc1cnc(NCCc2cccc3ccccc23)c(=O)n1CC(=O)NCCON=C(N)N
Papp A→B (in vitro [1]): 0.32 ×10⁻⁶ cm/s
Papp B→A (in vitro [2]): 11.8 ×10⁻⁶ cm/s

SMILES: CCc1ccc(CCNc2ncc(C)n(CC(=O)NCCONC(=N)N)c2=O)cc1
Papp A→B (in vitro [1]): 0.29 ×10⁻⁶ cm/s
Papp B→A (in vitro [2]): 10.3 ×10⁻⁶ cm/s

SMILES: Cc1ccc(CCNc2ncc(C)n(CC(=O)N(C)CCON=C(N)N)c2=O)cc1
Papp A→B (in vitro [1]): 0.27 ×10⁻⁶ cm/s
Papp B→A (in vitro [2]): 0.6 ×10⁻⁶ cm/s

SMILES: Cc1cnc(NCCc2ccc3c(c2)CCC3)c(=O)n1CC(=O)NCCONC(=N)N
Papp A→B (in vitro [1]): 0.67 ×10⁻⁶ cm/s
Papp B→A (in vitro [2]): 4.29 ×10⁻⁶ cm/s

Further lines, results first:

Papp A→B (in vitro [1]): 0.92 ×10⁻⁶ cm/s
Papp B→A (in vitro [2]): 1.84 ×10⁻⁶ cm/s
SMILES: Cc1cnc(NCCc2ccc(F)c(F)c2)c(=O)n1CC(=O)NCCONC(=N)N

Papp A→B (in vitro [1]): 0.5 ×10⁻⁶ cm/s
bioavailability [3]: 11%
bioavailability [4]: 57%
Cmax [5]: 3300 nM
concentration at 1 h [6]: 480 nM
concentration (Rattus norvegicus [7]): 85 nM
Papp B→A (in vitro [2]): 2.26 ×10⁻⁶ cm/s
Cmax [8]: 200 nM
concentration (Rattus norvegicus [9]): 380 nM
SMILES: N#Cc1cnc(NCC(F)(F)c2ccccc2)c(=O)n1CC(=O)NCCON=C(N)N

Papp A→B (in vitro [1]): 0.5 ×10⁻⁶ cm/s
Papp B→A (in vitro [2]): 1.91 ×10⁻⁶ cm/s
SMILES: Cc1cnc(NCCc2ccc(F)cc2F)c(=O)n1CC(=O)NCCONC(=N)N

Papp A→B (in vitro [1]): 0.55 ×10⁻⁶ cm/s
Papp B→A (in vitro [2]): 1.48 ×10⁻⁶ cm/s
SMILES: Cc1cnc(NCCc2ccc(F)cc2)c(=O)n1CC(=O)NCCONC(=N)N

Papp A→B (in vitro [1]): 0.14 ×10⁻⁶ cm/s
Papp B→A (in vitro [2]): 13 ×10⁻⁶ cm/s
SMILES: Cc1cnc(NCC(c2ccccc2)c2ccccc2)c(=O)n1CC(=O)NCCONC(=N)N

Papp A→B (in vitro [1]): 0.5 ×10⁻⁶ cm/s
bioavailability [3]: 9%
bioavailability [4]: 60%
Cmax [5]: 1600 nM
Papp B→A (in vitro [2]): 3.04 ×10⁻⁶ cm/s
Cmax [8]: 200 nM
SMILES: N=C(N)NOCCNC(=O)Cn1c(Cl)cnc(NCC(F)(F)c2ccccc2)c1=O

Tmax [10]: 1.25 h
Papp A→B (in vitro [1]): 1.37 ×10⁻⁶ cm/s
bioavailability [3]: 23%
concentration at 0.5 h [11]: 540 nM
bioavailability [4]: 103%
concentration at 70 min [12]: 100 nM
Cmax [5]: 5700 nM
concentration at 1 h [6]: 870 nM
concentration (Rattus norvegicus [7]): 120 nM
concentration at 70 min [13]: 730 nM
Papp B→A (in vitro [2]): 6.45 ×10⁻⁶ cm/s
concentration at 70 min [14]: 760 nM
Cmax [15]: 3300 nM
concentration at 0.5 h [16]: 310 nM
concentration at 0.5 h [17]: 800 nM
Vd/F [18]: 530 L
concentration (Rattus norvegicus [9]): 310 nM
SMILES: Cc1cnc(NCC(F)(F)c2ccccc2)c(=O)n1CC(=O)NCCONC(=N)N

Source: ChEMBL document CHEMBL1154904 (J Med Chem, 2010)
